Assay results from ChEMBL document CHEMBL1133431, “1,3-Diarylcycloalkanopyrazoles and diphenyl hydrazides as selective inhibitors of cyclooxygenase-2” (Bioorg Med Chem Lett, 2000).
pIC50: −log10 of the molar value.

Columns and labels:
[1] = molecular target: Prostaglandin G/H synthase 1 (Homo sapiens, UniProt P23219); assay: Inhibitory activity against human prostaglandin G/H synthase 1 in platelet-rich plasma measured by the presence of thromboxane A2
Procedure, shortened: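 Human peripheral blood drawn into heparin; platelet-rich plasma collected by centrifugation (200×g, 20 min, room temperature) and diluted 1:20 in 0.9% NaCl. Compound or vehicle preincubated 15 min at 37 °C, then stimulated with calcium ionophore A-23187 (free acid) for 15 min at 37 °C, then chilled on ice 5 min. Supernatant thromboxane B2 measured by radioimmunoassay.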

[2] = molecular target: T1, Prostaglandin G/H synthase 2 (Homo sapiens, UniProt P35354); assay: Inhibitory activity against human prostaglandin G/H synthase 2 in ECV-304 cells measured by the presence of PGE-2; assay type: cell-based
T1 sequence (P35354 whole entry): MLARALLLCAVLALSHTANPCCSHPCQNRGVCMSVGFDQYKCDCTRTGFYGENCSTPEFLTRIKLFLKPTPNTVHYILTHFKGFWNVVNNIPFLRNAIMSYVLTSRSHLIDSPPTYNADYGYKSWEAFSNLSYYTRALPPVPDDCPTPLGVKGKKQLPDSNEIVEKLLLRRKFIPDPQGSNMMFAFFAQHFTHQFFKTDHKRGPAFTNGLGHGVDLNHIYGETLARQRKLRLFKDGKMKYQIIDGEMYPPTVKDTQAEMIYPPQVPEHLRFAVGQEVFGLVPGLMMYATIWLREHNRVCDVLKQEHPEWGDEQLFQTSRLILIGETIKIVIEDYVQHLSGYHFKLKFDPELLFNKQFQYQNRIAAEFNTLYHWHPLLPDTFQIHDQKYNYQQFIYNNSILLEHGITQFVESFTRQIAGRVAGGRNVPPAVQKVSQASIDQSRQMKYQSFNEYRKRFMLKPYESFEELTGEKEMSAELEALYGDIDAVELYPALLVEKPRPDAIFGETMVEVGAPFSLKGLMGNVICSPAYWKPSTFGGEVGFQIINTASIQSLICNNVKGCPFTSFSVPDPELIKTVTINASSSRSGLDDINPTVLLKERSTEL

Prostaglandin G/H synthase 1, sequence (P23219 whole entry): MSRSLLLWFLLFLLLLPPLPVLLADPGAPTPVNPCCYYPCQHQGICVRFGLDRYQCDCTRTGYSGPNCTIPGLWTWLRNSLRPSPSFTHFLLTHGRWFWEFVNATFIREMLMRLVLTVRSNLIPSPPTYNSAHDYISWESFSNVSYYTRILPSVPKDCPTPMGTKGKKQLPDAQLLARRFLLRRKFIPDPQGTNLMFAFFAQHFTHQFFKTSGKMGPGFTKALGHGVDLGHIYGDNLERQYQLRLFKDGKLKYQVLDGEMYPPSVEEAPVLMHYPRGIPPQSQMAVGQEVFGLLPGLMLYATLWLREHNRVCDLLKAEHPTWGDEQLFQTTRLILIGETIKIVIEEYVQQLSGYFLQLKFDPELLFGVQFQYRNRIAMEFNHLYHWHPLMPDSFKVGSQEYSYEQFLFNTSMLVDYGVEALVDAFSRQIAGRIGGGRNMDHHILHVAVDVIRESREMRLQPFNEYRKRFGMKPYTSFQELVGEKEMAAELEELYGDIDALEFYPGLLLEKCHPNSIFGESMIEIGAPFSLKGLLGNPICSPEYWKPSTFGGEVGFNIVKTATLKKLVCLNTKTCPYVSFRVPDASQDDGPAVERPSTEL

| SMILES | pIC50 [1] | pIC50 [2] |
| --- | --- | --- |
| Cc1ccc(NNC(=O)c2ccc(Cl)cc2)cc1 | < 5.00 | 8.00 |
| COc1ccc(-n2nc(-c3ccc(Cl)cc3)c3c2CCC(O)C3)cc1 (configuration not stated) | < 5.00 | 6.34 |
| Cc1ccc(-n2nc(-c3ccc(Cl)cc3)c3c2CCCCC3)cc1 | < 5.00 |  |
| COc1ccc(-n2nc(-c3ccc(Cl)cc3)c3c2CCC(N(O)C(C)=O)C3)cc1 (configuration not stated) | < 5.00 | 5.62 |
| COc1ccc(NNC(=O)c2ccc(Cl)cc2)cc1 | < 5.00 | 6.89 |
| COc1ccc(NNC(=O)c2ccccc2)cc1 | < 5.00 | 6.74 |
| O=C(NNc1ccc(Cl)cc1)c1ccccc1 | < 5.00 | 6.28 |
| COc1ccc(-n2nc(-c3ccc(Cl)cc3)c3c2CCC(F)C3)cc1 (configuration not stated) | < 5.00 |  |
| Clc1ccc(-c2nn(-c3ccc(Cl)cc3)c3c2CCC3)cc1 | < 5.00 | < 5.00 |
| c1ccc(-c2nn(-c3ccccc3)c3c2CCC3)cc1 | < 5.00 |  |
| CS(=O)(=O)c1ccc(-n2nc(-c3ccc(Cl)cc3)c3c2CCCCC3)cc1 |  | < 5.00 |
| O=C(NNc1ccc(Cl)cc1)c1ccc(Cl)cc1 | < 5.00 | 6.47 |
| O=C(NNc1ccccc1)c1ccccc1 | < 5.00 | 5.00 |

The remaining lines, values ahead:

| pIC50 [1] | pIC50 [2] | SMILES |
| --- | --- | --- |
| < 5.00 |  | Clc1ccc(-c2nn(-c3ccc(Cl)cc3)c3c2CCCCC3)cc1 |
| < 5.00 | < 5.00 | CS(=O)(=O)c1ccc(NNC(=O)c2ccc(Cl)cc2)cc1 |
| < 5.00 | 6.33 | COc1ccc(C(=O)NNc2ccc(Cl)cc2)cc1 |
| < 5.00 | < 5.00 | CS(=O)(=O)c1ccc(-n2nc(-c3ccc(F)cc3)c3c2CCCC3)cc1 |
| < 5.00 | < 5.00 | CS(=O)(=O)c1ccc(NNC(=O)c2ccccc2)cc1 |
| < 5.00 |  | COc1ccc(-n2nc(-c3ccc(Cl)cc3)c3c2CCCCC3)cc1 |
| < 5.00 | < 5.00 | COc1ccc(-n2nc(-c3ccc(Cl)cc3)c3c2CCC(NOC(C)=O)C3)cc1 (configuration not stated) |
| < 5.00 | < 5.00 | CS(=O)(=O)c1ccc(-n2nc(-c3ccc(Cl)cc3)c3c2CCCC3)cc1 |
| < 5.00 | 6.48 | Cc1ccc(NNC(=O)c2ccccc2)cc1 |
| < 5.00 | < 5.00 | COc1ccc(C(=O)NNc2ccccc2)cc1 |
| < 5.00 | 6.48 | O=C(NNc1ccccc1)c1ccc(Cl)cc1 |
